Experimental findings from ChEMBL document CHEMBL1124400, “Synthesis and evaluation of antileukemic activity of 5-thienyl- or 5-(2-furyl)-2,3-dihydro-6,7-bis(hydroxymethyl)-1H-pyrrolizine bis(alkylcarbamates) and derivatives” (J Med Chem, 1989) are described below.

What is called LD50 is the dose expected to kill half of the subjects tested.

The subject of data set [1] is Mus musculus. Kind of data set: Median survival time of treated group / untreated group, when 100 mg/kg compound is administered intraperitoneally in L1210 leukemic mice. Type of data set: functional. The conditions noted are these: route intraperitoneal. The method, boiled down:
(§1)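 Male 3-month-old B6D2F1 mice, 10⁵ L1210 cells ip on day 0. Compound was given ip on days 1, 5 and 9 in aqueous 20% Tween 80 (0.1–0.2 mL per 20 g), 8 mice per group. Twelve vehicle controls. Daily mortality with autopsy to assign leukemic versus toxic death. I = treated MST × 100/control MST. Wilcoxon test, p < 0.05; active if I > 125 and p < 0.05.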

In data set [2] the test system is Mus musculus. Kind of data set: MST of mitomycin 2 mg/kg treated group x 100/MST of untreated control group at a dose of 50 mg/kg in L1210 leukemic mice. In kind it is functional. The method, boiled down: (§2)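 Reference group of 8 B6D2F1 mice bearing ip-grafted 10⁵ L1210 cells (day 0), given mitomycin 2 mg/kg in distilled water ip on days 1, 5 and 9. Controls were 12 mice given vehicle only. Mortality was followed daily with autopsy. Ref I = mitomycin-group MST × 100/control MST, run alongside each test experiment.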

Data set [3] is described as follows: Ratio, I x 100/ref I at a dose of 100 mg/kg in L1210 leukemic mice. In kind it is functional. The gist of the method:
(§3)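 Male B6D2F1 mice, 3 months old, received 10^5 L1210 cells ip on day 0. Dosing was ip on days 1, 5 and 9 in 20% aqueous Tween 80, 0.1–0.2 mL per 20 g, with 8 mice per group. There were 12 vehicle controls and 8 mice given mitomycin 2 mg/kg ip in water. Daily mortality was recorded, with autopsies. Ratio = treated-group MST ×100/reference-group MST; Wilcoxon, p<0.05.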

Data set [4] in a line: Ratio, I x 100/ref I at a dose of 20 mg/kg in L1210 leukemic mice. Type of data set: functional. The gist of the method:
as §3

Data set [5] in a line: Lethal dose in L1210 leukemic mice, by administering compound intraperitoneally. Type of data set: toxicity, organism-based. The conditions noted are these: mouse, in vivo, ip. The method, boiled down: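 Male B6D2F1 mice (3 months old) received 10⁵ L1210 leukemia cells ip on day 0. One day later they were given compound ip. Mortality was recorded daily for 9 days and the acute LD50 expressed in mg/kg.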

Data set [6] relates to Mus musculus. Kind of data set: MST of mitomycin 2 mg/kg treated group x 100/MST of untreated control group at a dose of 100 mg/kg in L1210 leukemic mice. In kind it is functional. The method, boiled down: as §2
A short description of data set [7]: Ratio, I x 100/ref I at a dose of 50 mg/kg in L1210 leukemic mice. In kind it is functional. The method, boiled down:
as §3

For data set [8], the system named is Mus musculus. Kind of data set: MST of mitomycin 2 mg/kg treated group x 100/MST of untreated control group at a dose of 20 mg/kg in L1210 leukemic mice. In kind it is functional. The method, boiled down:
as §2

Data set [9] concerns Mus musculus. Kind of data set: Median survival time of treated group / untreated group, when 50 mg/kg compound is administered intraperitoneally in L1210 leukemic mice. Type of data set: functional. Conditions: route intraperitoneal. The gist of the method:
as §1

The test system of data set [10] is Mus musculus. Kind of data set: Median survival time of treated group / untreated group, when 20 mg/kg compound is administered intraperitoneally in L1210 leukemic mice. Type of data set: functional. Conditions: route intraperitoneal. The gist of the method: as §1
Data set [11] relates to Mus musculus. Kind of data set: MST of mitomycin 2 mg/kg treated group x 100/MST of untreated control group at a dose of 75 mg/kg in L1210 leukemic mice. In kind it is functional. The method, boiled down: as §2
Data set [12] relates to Mus musculus. Kind of data set: MST of mitomycin 2 mg/kg treated group x 100/MST of untreated control group at a dose of 16 mg/kg in L1210 leukemic mice. In kind it is functional. The method, boiled down: as §2
Data set [13] can be described thus: Ratio of acute lethal dose to the efficient dose at 100 mg/kg dose. Type of data set: functional. The gist of the method:
(§4)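 Ratio of acute LD50 to efficient dose. LD50 came from single ip dosing one day after ip grafting of 10⁵ L1210 cells in B6D2F1 mice, with 9-day mortality. The efficient dose came from ip treatment on days 1, 5 and 9 in the median-survival test.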

Data set [14] deals with Mus musculus. Kind of data set: MST of mitomycin 2 mg/kg treated group x 100/MST of untreated control group at a dose of 40 mg/kg in L1210 leukemic mice. In kind it is functional. The method, boiled down: as §2
In data set [15] the test system is Mus musculus. Kind of data set: Median survival time of treated group / untreated group, when 100 mg/kg compound is administered intraperitoneally in L1210 leukemic mice. The conditions noted are these: route intraperitoneal.
Data set [16] can be described thus: Ratio of acute lethal dose to the efficient dose at 85 mg/kg dose. In kind it is functional. The method, boiled down:
as §4

Data set [17] has as its system Mus musculus. Kind of data set: Median survival time of treated group / untreated group, when 40 mg/kg compound is administered intraperitoneally in L1210 leukemic mice. Type of data set: functional. The conditions noted are these: route intraperitoneal. The gist of the method:
as §1

The nature of data set [18]: Ratio, I x 100/ref I at a dose of 40 mg/kg in L1210 leukemic mice. Type of data set: functional. The method, boiled down:
as §3

The subject of data set [19] is Mus musculus. Kind of data set: Median survival time of treated group / untreated group, when 16 mg/kg compound is administered intraperitoneally in L1210 leukemic mice. Type of data set: functional. The conditions noted are these: route intraperitoneal. The method, boiled down:
as §1

Data set [20] in a line: Ratio, I x 100/ref I at a dose of 75 mg/kg in L1210 leukemic mice.
Data set [21] has as its system Mus musculus. Kind of data set: Median survival time of treated group / untreated group, when 75 mg/kg compound is administered intraperitoneally in L1210 leukemic mice. In kind it is functional. Conditions: route intraperitoneal. The method, boiled down:
as §1

Data set [22] is described as follows: Ratio, I x 100/ref I at a dose of 16 mg/kg in L1210 leukemic mice. Type of data set: functional. The gist of the method: as §3
Data set [23] can be described thus: Ratio, I x 100/ref I at a dose of 4 mg/kg in L1210 leukemic mice. In kind it is functional. The method, boiled down: as §3
Data set [24] concerns Mus musculus. Kind of data set: Median survival time of treated group / untreated group, when 10 mg/kg compound is administered intraperitoneally in L1210 leukemic mice. Type of data set: functional. Conditions: route intraperitoneal. The gist of the method: as §1
A short description of data set [25]: Ratio, I x 100/ref I at a dose of 15 mg/kg in L1210 leukemic mice. Type of data set: functional. The method, boiled down:
as §3

In data set [26] the test system is Mus musculus. Kind of data set: Median survival time of treated group / untreated group, when 4 mg/kg compound is administered intraperitoneally in L1210 leukemic mice. In kind it is functional. The conditions noted are these: route intraperitoneal. The gist of the method:
as §1

Data set [27] can be described thus: Ratio, I x 100/ref I at a dose of 10 mg/kg in L1210 leukemic mice. Type of data set: functional. The method, boiled down:
as §3

Data set [28] deals with Mus musculus. Kind of data set: MST of mitomycin 2 mg/kg treated group x 100/MST of untreated control group at a dose of 15 mg/kg in L1210 leukemic mice. In kind it is functional. The method, boiled down:
as §2

In data set [29] the test system is Mus musculus. Kind of data set: MST of mitomycin 2 mg/kg treated group x 100/MST of untreated control group at a dose of 10 mg/kg in L1210 leukemic mice. Type of data set: functional. The gist of the method: as §2
In data set [30] the test system is Mus musculus. Kind of data set: Median survival time of treated group / untreated group, when 15 mg/kg compound is administered intraperitoneally in L1210 leukemic mice. In kind it is functional. The conditions noted are these: route intraperitoneal. The gist of the method:
as §1

Data set [31] relates to Mus musculus. Kind of data set: MST of mitomycin 2 mg/kg treated group x 100/MST of untreated control group at a dose of 4 mg/kg in L1210 leukemic mice. Type of data set: functional. The gist of the method: as §2
Data set [32] in a line: Ratio of acute lethal dose to the efficient dose at 20 mg/kg. Type of data set: functional. The gist of the method: as §4
Data set [33] has as its system Mus musculus. Kind of data set: MST of mitomycin 2 mg/kg treated group x 100/MST of untreated control group at a dose of 8 mg/kg in L1210 leukemic mice. Type of data set: functional. The gist of the method: as §2
The nature of data set [34]: Ratio, I x 100/ref I at a dose of 8 mg/kg in L1210 leukemic mice. In kind it is functional. The gist of the method:
as §3

In data set [35] the test system is Mus musculus. Kind of data set: Median survival time of treated group / untreated group, when 8 mg/kg compound is administered intraperitoneally in L1210 leukemic mice. In kind it is functional. Conditions: route intraperitoneal. The gist of the method:
as §1

Values joined by “and” are separate entries in the source; they are usually repeats but may differ in a detail not shown here. Identical values can stand only once.

For the compound `CNC(=O)OCc1c(COC(=O)NC)c(-c2ccco2)n2c1CCC2`, the Oncostatic index was determined as 100 in data set [1], 108 in data set [9] and 100 in data set [10]. In addition, the figures for the “Ref I oncostatic index” value in [2], in data set [6] and in [8] were 117, 125 and 117, respectively. The Ratio in [3] was 80; in data set [4], 86; in [7] it was 92. In data set [5], this compound showed an LD50 above 150 mg/kg.

For `CNC(=O)OCc1c(COC(=O)NC)c(-c2ccsc2)n2c1CCC2`, the “Ref I oncostatic index” value in data set [11] was 140 and 126; in data set [12] it was 125; in data set [14], 125; in data set [6], 140. In addition, the Ratio is 1.2 in data set [13]; 86 in data set [3]; 1.4 in data set [16]; 80 in [18]; 86 in data set [20]; 80 in [22]. For the same compound, the Oncostatic index was determined as 120 in data set [15], 100 in [17], 100 in data set [19] and 120 in [21]. Besides, in [5], the LD50 is above 150 mg/kg.

Turning to `CC(C)NC(=O)OCc1c(COC(=O)NC(C)C)c(-c2cccs2)n2c1CCC2`, the Ratio came out at 66 in data set [23], 90 in [25] and 79 in data set [27]. Further, the Oncostatic index in [24] came to 129; in [26], 108; in [30], 125. For the same compound, the “Ref I oncostatic index” value in [28] came out at 139; in data set [29] it was 163; in [31] it was 164. In addition, the LD50 in data set [5] stood at 35 mg/kg.

For the compound `CNC(=O)OCc1c(COC(=O)NC)c(-c2cccs2)n2c1CSC2`, the Ratio in [32] was 2.5; in data set [34] it was 86; in data set [4], 103. In addition, the “Ref I oncostatic index” value stood at 117 in data set [33] and 121 in data set [8]. For the same compound, the Oncostatic index in [35] was 100; in data set [10], 125. The LD50 in data set [5] is 50 mg/kg.
